From BindingDB's records for doi:10.1016/j.bmc.2018.05.049 (2018)

Target: T1, Sodium- and chloride-dependent GABA transporter 2 (Mus musculus, UniProt P31649)
T1 sequence (P31649 whole entry): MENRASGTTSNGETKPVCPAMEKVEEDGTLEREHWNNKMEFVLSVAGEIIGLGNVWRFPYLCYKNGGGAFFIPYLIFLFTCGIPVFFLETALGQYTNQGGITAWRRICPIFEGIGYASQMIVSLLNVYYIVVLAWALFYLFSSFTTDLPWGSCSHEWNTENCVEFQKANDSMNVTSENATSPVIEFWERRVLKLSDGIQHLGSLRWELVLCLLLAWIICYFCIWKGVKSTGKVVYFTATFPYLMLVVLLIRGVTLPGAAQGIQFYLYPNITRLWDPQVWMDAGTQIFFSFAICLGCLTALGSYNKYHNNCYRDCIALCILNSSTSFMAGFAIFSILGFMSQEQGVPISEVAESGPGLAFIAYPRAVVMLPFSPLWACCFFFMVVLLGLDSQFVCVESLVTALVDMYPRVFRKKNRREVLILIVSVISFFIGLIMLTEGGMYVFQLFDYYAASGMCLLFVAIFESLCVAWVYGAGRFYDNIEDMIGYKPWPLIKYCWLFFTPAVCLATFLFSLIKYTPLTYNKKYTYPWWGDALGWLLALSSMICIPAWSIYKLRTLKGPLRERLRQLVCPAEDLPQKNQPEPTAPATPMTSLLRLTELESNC
Assay: Inhibition of mouse GAT2 expressed in HEK293 cells assessed as decrease in [3H]GABA uptake preincubated for 25 mins followed by [3H]GABA addition measured after 10 mins by liquid scintillation counting analysis
Procedure, shortened: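 [³H]GABA uptake assay in HEK cells expressing the mGAT subtype named in the line, run in triplicate. Potencies are given as pIC₅₀ ± SEM. No SEM is given where only one triplicate measurement was made. Where 100 µM test compound left uptake at or above 50% (pIC₅₀ ≤ 4.00), the percent remaining [³H]GABA uptake at 100 µM is reported instead.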

Compound	IC50
COc1ccc(C(CC#CCN2CCCC(C(=O)O)C2)(c2ccc(OC)cc2)c2ccc(OC)cc2)cc1 (centres undefined)	33.9 µM
COc1ccc(C(C#CCN2CCCC(C(=O)O)C2)(c2ccc(OC)cc2)c2ccc3c(c2)OCO3)cc1 (centres undefined)	41.7 µM
COc1ccc(C(C#CCCN2CCCC(C(=O)O)C2)(c2ccc(OC)cc2)c2ccc(OC)cc2)cc1 (centres undefined)	35.5 µM
COc1ccc(C(OCCN2CCCC(C(=O)O)C2)(c2ccc(OC)cc2C)c2ccc(OC)cc2C)cc1 (centres undefined)	32.4 µM
